Where “and” joins values, the source holds several entries; their conditions need not be identical. Equal entries are not always repeated.
What was measured:
Type in all cases: toxicity, cell-based
HEK-293T = experiment: Multiplex assay against HEK293T; settings: human, 10 µM, compound concentration 10 uM
Outline: (§1)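 Live cells carried four stains from seeding: Hoechst33342, BioTracker Green Microtubule Cytoskeleton Dye, MitoTracker Red and Annexin V Alexa Fluor 680. They were imaged on a CQ1 microscope at 37°C and 5% CO2 after compound addition. Using CellPathfinder machine-learning gating, cells were split into Hoechst high-intensity objects or normal cells, normal cells into healthy, pyknosed or fragmented nuclei, and pyknosed cells into mitotic or apoptotic; tubulin, mitochondrial-mass and membrane-permeability phenotypes are per cents of healthy-nucleus cells.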

U2OS = experiment: Multiplex assay against U2OS; settings: human, 10 µM, compound concentration 10 uM; outline: as §1
Fibroblast = experiment: Multiplex assay against human fibroblast; settings: 10 µM, compound concentration 10 uM; outline: as §1

Structure (SMILES): CCC(=O)N1CCN(c2ccc(-n3c(=O)ccc4cnc5ccc(-c6cnc7ccccc7c6)cc5c43)cc2C(F)(F)F)CC1 [TORIN1]
- Population Apoptotic (%) (HEK-293T; 12 h, replicate 1): 71% and 67%
- Population Healthy Nuclei (%) (HEK-293T; 12 h, replicate 1): 76% and 71%
- Population Membrane Permeable-Phenotype (%) (HEK-293T; 12 h, replicate 1): 0%
- Population Mitochondria Different-Phenotype (%) (HEK-293T; 12 h, replicate 1): 78% and 76%
- Population Normal (%) (HEK-293T; 12 h, replicate 1): 88%
- Population Tubulin-Different-Phenotype (%) (HEK-293T; 12 h, replicate 1): 40%
- Total Cell Count (HEK-293T; 12 h, replicate 1): 373 and 299
- Population Apoptotic (%) (HEK-293T; 12 h, replicate 2): 51% and 57%
- Population Healthy Nuclei (%) (HEK-293T; 12 h, replicate 2): 79%
- Population Mitochondria Different-Phenotype (%) (HEK-293T; 12 h, replicate 2): 87%
- Population Mitotic Cells (%) (HEK-293T; 12 h, replicate 2): 48% and 42%
- Population Normal (%) (HEK-293T; 12 h, replicate 2): 92%
- Population Tubulin-Different-Phenotype (%) (HEK-293T; 12 h, replicate 2): 37%
- Total Cell Count (HEK-293T; 12 h, replicate 2): 266 and 321
- Population Apoptotic (%) (HEK-293T; 24 h, replicate 1): 45%
- Population Healthy Nuclei (%) (HEK-293T; 24 h, replicate 1): 75% and 74%
- Population Membrane Permeable-Phenotype (%) (HEK-293T; 24 h, replicate 1): 0%
- Population Mitochondria Different-Phenotype (%) (HEK-293T; 24 h, replicate 1): 75% and 81%
- Population Mitotic Cells (%) (HEK-293T; 24 h, replicate 1): 46% and 54%
- Population Normal (%) (HEK-293T; 24 h, replicate 1): 86% and 90%
- Population Tubulin-Different-Phenotype (%) (HEK-293T; 24 h, replicate 1): 43% and 44%
- Total Cell Count (HEK-293T; 24 h, replicate 1): 337 and 289
- Population Apoptotic (%) (HEK-293T; 24 h, replicate 2): 44% and 58%
- Population Mitochondria Different-Phenotype (%) (HEK-293T; 24 h, replicate 2): 82% and 86%
- Population Mitotic Cells (%) (HEK-293T; 24 h, replicate 2): 55% and 41%
- Population Normal (%) (HEK-293T; 24 h, replicate 2): 77% and 71%
- Population Tubulin-Different-Phenotype (%) (HEK-293T; 24 h, replicate 2): 33% and 57%
- Total Cell Count (HEK-293T; 24 h, replicate 2): 225 and 283
- Population Apoptotic (%) (HEK-293T; 48 h, replicate 1): 56% and 69%
- Population Healthy Nuclei (%) (HEK-293T; 48 h, replicate 1): 70% and 72%
- Population Membrane Permeable-Phenotype (%) (HEK-293T; 48 h, replicate 1): 0%
- Population Mitochondria Different-Phenotype (%) (HEK-293T; 48 h, replicate 1): 77% and 75%
- Population Mitotic Cells (%) (HEK-293T; 48 h, replicate 1): 43%
- Population Normal (%) (HEK-293T; 48 h, replicate 1): 73% and 80%
- Population Tubulin-Different-Phenotype (%) (HEK-293T; 48 h, replicate 1): 47% and 35%
- Total Cell Count (HEK-293T; 48 h, replicate 1): 292 and 275
- Population Apoptotic (%) (HEK-293T; 48 h, replicate 2): 68% and 58%
- Population Healthy Nuclei (%) (HEK-293T; 48 h, replicate 2): 56%
- Population Membrane Permeable-Phenotype (%) (HEK-293T; 48 h, replicate 2): 1%
- Population Mitochondria Different-Phenotype (%) (HEK-293T; 48 h, replicate 2): 80% and 82%
- Population Mitotic Cells (%) (HEK-293T; 48 h, replicate 2): 41%
- Population Normal (%) (HEK-293T; 48 h, replicate 2): 38% and 36%
- Population Tubulin-Different-Phenotype (%) (HEK-293T; 48 h, replicate 2): 37% and 58%
- Total Cell Count (HEK-293T; 48 h, replicate 2): 235 and 234
- Population Apoptotic (%) (U2OS; 12 h, replicate 1): 68% and 85%
- Population Healthy Nuclei (%) (U2OS; 12 h, replicate 1): 55%
- Population Normal (%) (U2OS; 12 h, replicate 1): 98% and 96%
- Total Cell Count (U2OS; 12 h, replicate 1): 288 and 258
- Population Apoptotic (%) (U2OS; 12 h, replicate 2): 76% and 92%
- Population Healthy Nuclei (%) (U2OS; 12 h, replicate 2): 71% and 61%
- Total Cell Count (U2OS; 12 h, replicate 2): 109 and 101
- Population Apoptotic (%) (U2OS; 24 h, replicate 1): 77% and 84%
- Population Healthy Nuclei (%) (U2OS; 24 h, replicate 1): 54% and 55%
- Population Normal (%) (U2OS; 24 h, replicate 1): 98% and 96%
- Total Cell Count (U2OS; 24 h, replicate 1): 287 and 256
- Population Apoptotic (%) (U2OS; 24 h, replicate 2): 73% and 83%
- Population Healthy Nuclei (%) (U2OS; 24 h, replicate 2): 72%
- Population Normal (%) (U2OS; 24 h, replicate 2): 97%
- Total Cell Count (U2OS; 24 h, replicate 2): 115 and 106
- Population Apoptotic (%) (U2OS; 48 h, replicate 1): 78% and 72%
- Population Healthy Nuclei (%) (U2OS; 48 h, replicate 1): 44% and 39%
- Population Normal (%) (U2OS; 48 h, replicate 1): 93% and 97%
- Total Cell Count (U2OS; 48 h, replicate 1): 300 and 270
- Population Apoptotic (%) (U2OS; 48 h, replicate 2): 82% and 81%
- Total Cell Count (U2OS; 48 h, replicate 2): 147 and 123
- Population Healthy Nuclei (%) (Fibroblast; 12 h, replicate 1): 60% and 61%
- Population Mitotic Cells (%) (Fibroblast; 12 h, replicate 1): 72% and 76%
- Population Normal (%) (Fibroblast; 12 h, replicate 1): 94% and 95%
- Population Tubulin-Different-Phenotype (%) (Fibroblast; 12 h, replicate 1): 62% and 53%
- Total Cell Count (Fibroblast; 12 h, replicate 1): 155 and 135
- Population Healthy Nuclei (%) (Fibroblast; 12 h, replicate 2): 44%
- Population Mitotic Cells (%) (Fibroblast; 12 h, replicate 2): 65% and 66%
- Population Normal (%) (Fibroblast; 12 h, replicate 2): 90%
- Population Tubulin-Different-Phenotype (%) (Fibroblast; 12 h, replicate 2): 64%
- Total Cell Count (Fibroblast; 12 h, replicate 2): 131 and 150
- Population Healthy Nuclei (%) (Fibroblast; 24 h, replicate 1): 64%
- Population Mitotic Cells (%) (Fibroblast; 24 h, replicate 1): 66% and 50%
- Population Normal (%) (Fibroblast; 24 h, replicate 1): 96% and 94%
- Population Tubulin-Different-Phenotype (%) (Fibroblast; 24 h, replicate 1): 62% and 48%
- Total Cell Count (Fibroblast; 24 h, replicate 1): 137 and 135
- Population Healthy Nuclei (%) (Fibroblast; 24 h, replicate 2): 57% and 45%
- Population Mitotic Cells (%) (Fibroblast; 24 h, replicate 2): 56% and 77%
- Population Normal (%) (Fibroblast; 24 h, replicate 2): 93% and 95%
- Population Tubulin-Different-Phenotype (%) (Fibroblast; 24 h, replicate 2): 59% and 60%
- Total Cell Count (Fibroblast; 24 h, replicate 2): 128 and 150
- Population Healthy Nuclei (%) (Fibroblast; 48 h, replicate 1): 72% and 71%
- Population Mitotic Cells (%) (Fibroblast; 48 h, replicate 1): 50%
- Population Normal (%) (Fibroblast; 48 h, replicate 1): 96% and 97%
- Population Tubulin-Different-Phenotype (%) (Fibroblast; 48 h, replicate 1): 67% and 54%
- Total Cell Count (Fibroblast; 48 h, replicate 1): 127 and 124
- Population Healthy Nuclei (%) (Fibroblast; 48 h, replicate 2): 62% and 46%
- Population Mitotic Cells (%) (Fibroblast; 48 h, replicate 2): 46%
- Population Normal (%) (Fibroblast; 48 h, replicate 2): 95% and 98%
- Population Tubulin-Different-Phenotype (%) (Fibroblast; 48 h, replicate 2): 61% and 77%
- Total Cell Count (Fibroblast; 48 h, replicate 2): 136 and 147

Reference: ChEMBL document CHEMBL5058577, “EUbOPEN Chemogenomics Library 2 (Multiplex)” (2022)
